Experimental data taken from ChEMBL document CHEMBL1152611, “Indene-based frameworks targeting the 5-HT6 serotonin receptor: ring constraint in indenylsulfonamides using cyclic amines and structurally abbreviated counterparts” (Bioorg Med Chem, 2009).

Assays:
[1] = target: T1, 5-hydroxytryptamine receptor 6 (Homo sapiens, UniProt P50406); assay: Displacement of [3H]LSD from human 5HT6 receptor expressed in HEK293 cells at 100 nM; type: cell-based
[2] = target: T1, 5-hydroxytryptamine receptor 6; assay: Displacement of [3H]LSD from human 5HT6 receptor expressed in HEK293 cells; type: cell-based
In short: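 Commercial HEK-293 membranes with human 5-HT6 diluted 1:40 in 50 mM Tris-HCl, 10 mM MgCl2, 0.5 mM EDTA, pH 7.4. Incubated with 2.7 nM [3H]-LSD and 22.9 µg protein for 60 min at 37 °C, then filtered on PEI-treated glass fibre. Nonspecific binding defined with 100 µM serotonin. Triplicate points; IC50 from a regression line, converted to Ki by Cheng-Prusoff.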

[3] = target: T1, 5-hydroxytryptamine receptor 6; assay: Antagonist activity at human 5HT6 receptor expressed in HEK293 cells assessed as inhibition of 5-HT-stimulated cAMP accumulation by HTRF assay relative to untreated control; type: functional, cell-based
In short: (§1)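 HEK-293F cells stably expressing human 5-HT6, serum-starved overnight, 20,000 cells/well in Ham's F12 with 1 mM IBMX and 20 µM pargyline. Compound or DMSO vehicle (final DMSO ≤2%) added for 30 min at 37 °C, with 5-HT present in antagonist mode. HTRF cAMP detection with cryptate and XL-665, 1 h at room temperature, read at 665/620 nm.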

[4] = target: T2, 5-hydroxytryptamine receptor 1A (Homo sapiens, UniProt P08908); assay: Inhibition of human 5HT1A receptor
T2 sequence (P08908 whole entry): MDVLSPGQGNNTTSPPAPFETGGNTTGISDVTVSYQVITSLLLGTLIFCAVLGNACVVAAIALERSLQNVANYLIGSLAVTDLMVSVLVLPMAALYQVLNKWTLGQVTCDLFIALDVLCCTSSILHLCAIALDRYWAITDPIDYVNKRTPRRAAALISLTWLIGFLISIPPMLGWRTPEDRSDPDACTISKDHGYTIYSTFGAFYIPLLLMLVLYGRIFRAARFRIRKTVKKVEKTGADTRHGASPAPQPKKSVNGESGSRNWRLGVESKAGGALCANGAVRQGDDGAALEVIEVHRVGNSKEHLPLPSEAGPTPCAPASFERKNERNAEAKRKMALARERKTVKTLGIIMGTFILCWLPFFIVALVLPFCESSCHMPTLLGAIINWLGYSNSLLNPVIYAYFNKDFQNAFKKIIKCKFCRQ

[5] = target: T3, Alpha-2A adrenergic receptor (Homo sapiens, UniProt P08913); assay: Inhibition of human alpha-2a adrenergic receptor
T3 sequence (P08913 whole entry): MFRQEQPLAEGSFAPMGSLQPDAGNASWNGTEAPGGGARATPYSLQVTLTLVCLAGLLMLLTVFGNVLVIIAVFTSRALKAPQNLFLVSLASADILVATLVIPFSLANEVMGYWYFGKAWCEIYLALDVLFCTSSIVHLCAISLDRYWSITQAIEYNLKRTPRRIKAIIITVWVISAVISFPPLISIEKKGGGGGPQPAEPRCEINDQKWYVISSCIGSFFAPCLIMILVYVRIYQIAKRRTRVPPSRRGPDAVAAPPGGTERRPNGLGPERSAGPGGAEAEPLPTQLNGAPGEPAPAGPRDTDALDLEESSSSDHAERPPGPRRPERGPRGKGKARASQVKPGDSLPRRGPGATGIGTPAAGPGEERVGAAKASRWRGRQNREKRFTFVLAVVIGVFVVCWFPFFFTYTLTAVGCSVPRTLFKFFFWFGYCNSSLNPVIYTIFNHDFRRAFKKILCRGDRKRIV

[6] = target: T1, 5-hydroxytryptamine receptor 6; assay: Antagonist activity at 5HT6 receptor; type: functional
[7] = target: T4, 5-hydroxytryptamine receptor 2C (Homo sapiens, UniProt P28335); assay: Inhibition of human 5HT2C receptor
T4 sequence (P28335 whole entry): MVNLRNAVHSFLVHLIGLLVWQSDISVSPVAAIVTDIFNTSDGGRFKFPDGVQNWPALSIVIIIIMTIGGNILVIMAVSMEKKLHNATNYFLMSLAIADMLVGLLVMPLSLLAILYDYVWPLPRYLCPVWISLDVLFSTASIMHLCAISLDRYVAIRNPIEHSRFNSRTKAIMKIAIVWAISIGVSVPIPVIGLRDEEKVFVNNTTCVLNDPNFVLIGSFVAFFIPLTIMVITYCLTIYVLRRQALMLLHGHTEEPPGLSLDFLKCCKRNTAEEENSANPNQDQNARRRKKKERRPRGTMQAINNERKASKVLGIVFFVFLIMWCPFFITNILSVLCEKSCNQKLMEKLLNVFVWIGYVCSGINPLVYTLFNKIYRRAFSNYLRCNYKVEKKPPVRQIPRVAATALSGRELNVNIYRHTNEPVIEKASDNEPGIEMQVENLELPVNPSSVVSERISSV

[8] = target: T1, 5-hydroxytryptamine receptor 6; assay: Antagonist activity at human 5HT6 receptor expressed in HEK293 cells assessed as inhibition of 5-HT-stimulated cAMP accumulation by HTRF assay; type: functional, cell-based; in short: as §1
[9] = target: Sodium-dependent serotonin transporter (Homo sapiens, UniProt P31645); assay: Inhibition of human SERT
[10] = target: T1, 5-hydroxytryptamine receptor 6; assay: Binding affinity to 5HT6 receptor
[11] = target: T1, 5-hydroxytryptamine receptor 6; assay: Agonist activity at 5HT6 receptor; type: functional
In short: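 HEK-293F cells stably expressing human 5-HT6, kept overnight in serum-free medium, then 20,000 cells/well in Ham's F12 with 1 mM IBMX and pargyline. Compound (DMSO at most 2% final) added for 30 min at 37 °C without 5-HT. cAMP measured by HTRF (cryptate plus XL-665), 1 h at room temperature, 665/620 nm ratio read.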

[12] = target: T5, Adrenergic receptor alpha-1 (Rattus norvegicus, UniProt P15823+P23944+P43140); assay: Inhibition of rat alpha1 adrenergic receptor
T5 sequence (P15823 whole entry): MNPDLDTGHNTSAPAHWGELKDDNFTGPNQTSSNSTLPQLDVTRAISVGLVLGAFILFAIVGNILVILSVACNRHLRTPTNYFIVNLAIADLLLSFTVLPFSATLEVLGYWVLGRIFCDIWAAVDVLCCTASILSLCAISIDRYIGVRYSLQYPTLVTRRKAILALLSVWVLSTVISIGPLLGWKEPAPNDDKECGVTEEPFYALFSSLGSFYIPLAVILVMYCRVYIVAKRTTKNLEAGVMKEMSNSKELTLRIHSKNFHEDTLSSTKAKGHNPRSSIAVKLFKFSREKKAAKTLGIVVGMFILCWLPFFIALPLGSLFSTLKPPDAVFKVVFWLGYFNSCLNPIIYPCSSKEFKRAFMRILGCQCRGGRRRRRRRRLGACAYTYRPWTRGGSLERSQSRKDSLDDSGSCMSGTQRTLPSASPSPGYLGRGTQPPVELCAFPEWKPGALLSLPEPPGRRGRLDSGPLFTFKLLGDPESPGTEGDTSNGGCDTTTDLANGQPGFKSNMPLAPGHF
T5 sequence (P23944 whole entry): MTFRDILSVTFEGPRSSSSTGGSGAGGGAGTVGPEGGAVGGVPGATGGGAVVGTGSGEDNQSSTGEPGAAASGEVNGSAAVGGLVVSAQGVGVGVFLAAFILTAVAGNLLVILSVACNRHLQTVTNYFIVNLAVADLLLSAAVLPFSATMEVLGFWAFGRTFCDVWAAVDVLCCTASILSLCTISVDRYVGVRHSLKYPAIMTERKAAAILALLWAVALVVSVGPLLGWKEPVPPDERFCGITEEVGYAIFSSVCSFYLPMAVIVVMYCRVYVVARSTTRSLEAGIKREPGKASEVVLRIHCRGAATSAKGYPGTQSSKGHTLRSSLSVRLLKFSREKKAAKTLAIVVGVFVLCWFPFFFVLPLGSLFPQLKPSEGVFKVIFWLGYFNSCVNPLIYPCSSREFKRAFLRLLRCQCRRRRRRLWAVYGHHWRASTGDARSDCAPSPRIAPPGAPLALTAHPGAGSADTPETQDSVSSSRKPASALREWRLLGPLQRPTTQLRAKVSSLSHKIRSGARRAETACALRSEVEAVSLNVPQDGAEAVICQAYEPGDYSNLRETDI
T5 sequence (P43140 whole entry): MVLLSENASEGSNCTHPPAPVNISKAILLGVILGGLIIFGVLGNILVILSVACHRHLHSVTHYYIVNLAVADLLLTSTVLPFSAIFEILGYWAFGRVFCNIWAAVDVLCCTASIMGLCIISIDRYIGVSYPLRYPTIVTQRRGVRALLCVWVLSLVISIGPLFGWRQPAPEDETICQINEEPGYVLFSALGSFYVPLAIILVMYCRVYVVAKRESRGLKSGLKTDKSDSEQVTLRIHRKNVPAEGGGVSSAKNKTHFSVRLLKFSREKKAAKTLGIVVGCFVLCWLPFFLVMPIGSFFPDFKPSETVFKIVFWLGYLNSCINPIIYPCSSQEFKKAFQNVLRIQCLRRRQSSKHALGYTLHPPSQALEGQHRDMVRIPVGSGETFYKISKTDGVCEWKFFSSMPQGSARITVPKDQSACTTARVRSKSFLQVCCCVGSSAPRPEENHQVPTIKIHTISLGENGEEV

[13] = target: T1, 5-hydroxytryptamine receptor 6; assay: Agonist activity at human 5HT6 receptor expressed in HEK293 cells assessed as stimulation of cAMP accumulation by HTRF assay relative to control; type: functional, cell-based; in short: as §1

T1 sequence (P50406 whole entry): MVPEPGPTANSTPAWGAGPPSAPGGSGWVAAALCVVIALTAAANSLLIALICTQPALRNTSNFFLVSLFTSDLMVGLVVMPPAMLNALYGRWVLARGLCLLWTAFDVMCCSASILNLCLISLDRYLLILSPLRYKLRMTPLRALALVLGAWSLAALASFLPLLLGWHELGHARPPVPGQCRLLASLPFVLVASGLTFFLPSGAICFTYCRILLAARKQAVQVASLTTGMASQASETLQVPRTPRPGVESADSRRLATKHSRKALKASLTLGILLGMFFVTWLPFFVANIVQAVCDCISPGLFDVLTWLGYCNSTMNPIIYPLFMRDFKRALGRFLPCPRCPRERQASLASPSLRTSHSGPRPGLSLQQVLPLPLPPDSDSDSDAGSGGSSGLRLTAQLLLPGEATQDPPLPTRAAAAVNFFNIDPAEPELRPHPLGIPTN
Sodium-dependent serotonin transporter, sequence (P31645 whole entry): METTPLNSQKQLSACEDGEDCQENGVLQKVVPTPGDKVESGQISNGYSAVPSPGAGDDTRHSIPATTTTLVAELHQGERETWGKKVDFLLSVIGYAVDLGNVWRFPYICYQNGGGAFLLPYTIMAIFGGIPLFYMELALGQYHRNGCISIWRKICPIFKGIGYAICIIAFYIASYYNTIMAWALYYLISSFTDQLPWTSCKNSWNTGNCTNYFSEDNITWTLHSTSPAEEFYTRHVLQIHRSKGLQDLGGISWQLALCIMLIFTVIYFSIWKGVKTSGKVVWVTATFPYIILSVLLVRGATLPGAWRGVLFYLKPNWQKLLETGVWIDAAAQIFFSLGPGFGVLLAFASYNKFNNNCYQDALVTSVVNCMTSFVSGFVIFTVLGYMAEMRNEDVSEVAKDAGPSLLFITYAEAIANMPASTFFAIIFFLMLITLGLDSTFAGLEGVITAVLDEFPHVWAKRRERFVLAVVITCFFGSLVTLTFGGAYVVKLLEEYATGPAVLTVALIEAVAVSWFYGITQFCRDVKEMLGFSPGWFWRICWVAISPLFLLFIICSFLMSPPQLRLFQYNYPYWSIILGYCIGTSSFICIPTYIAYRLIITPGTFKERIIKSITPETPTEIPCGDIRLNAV

Compound	inhibition [1] [%]	Ki [2] [nM]	Imax [3] [%]	IC50 [4] [nM]	IC50 [5] [nM]	IC50 [6] [nM]	Ki [10] [nM]	other results
Cc1cn(S(=O)(=O)c2ccc(N)cc2)c2ccccc12	–	–	–	–	–	320	–	–
CN(C)Cc1cn(S(=O)(=O)c2ccccc2)c2ccccc12	–	–	–	–	–	880	3	–
O=S(=O)(Nc1ccc2[nH]cc(C[C@@H]3CCCN3)c2c1)c1ccc(C(F)(F)F)cc1	–	–	–	–	–	21.6	10	–
O=S(=O)(Nc1ccc2[nH]cc(C[C@H]3CCCN3)c2c1)c1ccc(C(F)(F)F)cc1	–	–	–	–	–	–	0.4	EC50 [11]: 4.5 nM

Second part, led by results:

inhibition [1] [%]	Ki [2] [nM]	Imax [3] [%]	IC50 [4] [nM]	IC50 [5] [nM]	IC50 [6] [nM]	Compound	Ki [10] [nM]	other results
57	–	–	–	–	–	Cc1c(S(=O)(=O)Nc2ccc3c(c2)C([C@H]2CCN(C)C2)=CC3)sc2ccc(Cl)cc12	–	–
86	18	28	> 10000	1210	–	CC1=C(C2CCCN(C)C2)c2cc(NS(=O)(=O)c3c(Cl)nc4sccn34)ccc2C1 (stereo unspecified)	–	–
22	–	–	–	–	–	CC1=C(C2CCCN(C)C2)c2cc(NS(=O)(=O)c3sc4ccc(Cl)cc4c3C)ccc2C1 (stereo unspecified)	–	–
75	80	92	> 10000	> 10000	–	CC1=CC(C)(C)c2ccc(NS(=O)(=O)c3c(Cl)nc4sccn34)cc21	–	IC50 [7]: > 10000 nM; IC50 [8]: 2400 nM; IC50 [9]: > 10000 nM
84	64	10	> 10000	> 1000	–	COc1cc2c(cc1NS(=O)(=O)c1c(Cl)nc3sccn13)C(C)=C(C)C2	–	IC50 [12]: > 10000 nM; IC50 [7]: > 1000 nM; IC50 [9]: > 10000 nM; Emax [13]: 49%
